The list is not random: actives were taken first. Their share in the collection is about 0.99%.
STK33 kinase inh – human STK33 kinase inhibition; Q9BYT3; inhibition, % at 10 µM; purified STK33, MBP phosphorylation, ADP-Glo luminescence; actives 0.073% (n = 320,000);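 active = inhibition at or above 25%, using the most active replicate where run in duplicate; inactive = inhibition below 25%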
Rin1 Abl inh – inhibitors of human Rin1-Abl protein interaction; TR-FRET Rin1/Abl binding, biochemical; P00519+Q13671; actives 0.4% (n = 360,000); inhibition, % at 7.35 µM; in the data active = inhibition above about 5%, passing the limit was not always enough
DYRK1A inh – inhibitors of rat Dyrk1A kinase; Q63470; ADP-Glo luminescence, NFATc1 peptide; inhibition, % at 12.5 µM; actives 0.43% (n = 310,000); in the data active = inhibition above about 50%;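 note: plate controls were vehicle with enzyme for no effect and no enzyme for full effect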
Arrestin-AP2 inh – inhibitors of human beta-arrestin and AP2 interaction | inhibition, % at 10 µM | actives 0.31% (n = 340,000) | FITC-arrestin peptide / GST-AP2 beads, flow cytometry; AP2 beta2 appendage carries R879A mutation | AID 504490;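 active = inhibition above a set limit, near 3 SD of compounds lacking own fluorescence, cut at about 54% in these data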;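 note: plate controls were DMSO wells for no effect and 5 µM unlabelled arrestin peptide for full effect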
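test system = AP2 appendage R879A on GSH beads | buffer or medium = PBS plus Tween 20 (0.05%) and BSA (0.1%) | incubation = 12 min plus 1 h, RT | detection = bead flow cytometry, FITC channel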
GSK3 alpha inh – inhibitors of human GSK-3 alpha kinase; inhibition, % at 10 µM; P49840; AID 2650; ADP-Glo luminescence, 60 min; actives 0.1% (n = 320,000);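 active = more than half of replicates show inhibition above 20%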;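 note: GST-tagged GSK-3 alpha with peptide substrate and 25 µM ATP; 0% = DMSO neutral wells and 100% = GW8510 positive control wells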
GSK3beta inhib – blocks human GSK3beta kinase activity. P49841. GST-GSK3beta kinase, ADP-Glo luminescence, 60 min; active compounds read low. activity score (negative = inhibition), % at 10 µM. actives 0.038% (n = 300,000);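 active = more than half of replicate wells score below -50%, meaning over 50% inhibition versus plate controls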;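 note: 0% = median DMSO wells and -100% = median GW8510 positive control wells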
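Test system – GST-tagged human GSK3beta kinase, cell-free · Incubation – 60 min enzyme reaction, room temperature · Signal – ADP-Glo luminescence · Also added – peptide substrate and ATP at 25 µM · Controls – DMSO neutral wells and GW8510 at 20 µM as positive · Buffer or medium – Tris/MgCl2 kinase buffer · Measure – Luminescence-derived activity versus plate DMSO and GW8510 wells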
Dyrk1A artifact – counter-screen for Dyrk1A inhibitors: ADP-Glo luciferase artifacts; ADP-Glo luciferase artifact assay, no Dyrk1A, luminescence; shares compounds with DYRK1A inh; AC50, µM (top dose mostly 12 µM), inactives show at the top dose activity change, negative = inhibition; 1,300 tested, under 10 active;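 active = fitted half-maximal dose AC50 no more than ten times the top valid tested dose, with luminescence dropping as dose rises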
Rin1-Abl confirm – Rin1-Abl interaction inhibition confirmation; shares compounds with Rin1 Abl inh; TR-FRET Rin1-Abl binding, purified proteins; inhibition, % at 7.35 µM; actives 49% (n = 1,300); AID 602124
GFP quench – GFP fluorescence interference artifact | shares compounds with Rin1 Abl inh | inhibitors/quenchers counterscreen | inhibition, % at 6.75 µM | actives 8.5% (n = 1,300);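 note: ABL1-eGFP fusion protein alone without its partner RIN1-SBP; 0% = protein with vehicle and 100% = wells lacking protein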
GFP quench dose – counter-screen for Rin1-Abl inhibitors: GFP quenchers, dose response; shares compounds with Rin1 Abl inh; GFP fluorescence interference/quenching counterscreen; IC50, µM; 230 tested, under 10 active; AID 602182; call rule not given here;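 note: ABL1-eGFP fusion protein alone without its RIN1 binding partner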
* = called active by the depositor; . = no result shown. Cut-off read from the data, not from the text of the source, unless noted: active = inhibition above about 6.5%; inactive = the rest.

SMILES	STK33 kinase inh	Rin1 Abl inh	DYRK1A inh	Arrestin-AP2 inh	GSK3 alpha inh	GSK3beta inhib	Dyrk1A artifact	others
O=C(N/N=C/c1ccc(O)c(O)c1)N/N=C/c1ccc(O)c(O)c1	24	49*	80*	33	54*	-40	7%	Rin1-Abl confirm=63*;GFP quench=12*
COC(=O)c1ccc(COC(=O)CNC(=O)c2ccc(C)s2)cc1	0	-1	1	4	-3	.	.
O=C(Cn1cc(COc2ccc(-n3cccc3)cc2)nn1)NS(=O)(=O)c1ccccc1C(F)(F)F	.	-2	.	.	.	.	.
COc1ccc(S(=O)(=O)N2CCCCCC2)cc1NC(=O)c1ccccc1	-2	-6	2	6	-1	-1	.
CCOC(=O)C1CCCN(C(=O)c2ccc(Cl)cc2)C1 (configuration not stated)	0	2	-6	-57	-2	-1	.
Cc1ccc(S(=O)(=O)Nc2ccc3c(c2)C(=O)N([C@H](C)CO)C[C@H](C)[C@@H](CN(C)Cc2ccccc2)O3)cc1	0	-1	-3	4	-3	.	.
O=c1cc(-c2ccc(O)cc2)oc2c(O)c(O)c(O)c(O)c12	16	37*	54*	6	10	.	10%	Rin1-Abl confirm=48*;GFP quench=22*
COc1ccc(-c2oc3ccccc3c2C(=O)Oc2ccccc2)cc1	1	4	6	13	0	1	.
c1ccc(-c2nnc(CSc3ccc4c(c3)OCCO4)o2)cc1	1	2	54*	-8	1	1	14%
Cc1ccc2ccccc2c1C(O)c1ncc(-c2ccc(F)cc2)[nH]1 (configuration not stated)	.	-2	.	.	.	.	.
O=c1c2ccccc2ncn1Cc1ccc(Cl)cc1	-2	-3	-2	9	-3	-4	.
O=C(c1ccc(Cl)c(Cl)c1)N1CCC(=O)N(C(COCc2cccc(C(F)(F)F)c2)Cc2ccccc2)CC1 (configuration not stated)	0	23*	53*	24	-2	3	6%	Rin1-Abl confirm=24*;GFP quench=-1
CN1CCc2cc3c(c4c2[C@H]1[C@H](O)c1ccccc1-4)OCO3	9	-10	82*	-3	17	-4	6%
Oc1ccc(/C=N/n2c(-c3ccccc3)n[nH]c2=S)cc1Br	8	-1	56*	-8	10	-6	11%
O=C(O)COc1ccc2occ(C(=O)c3ccccc3)c2c1	1	-2	66*	3	83*	2	8%
Cc1ccc(NS(=O)(=O)c2ccc(C(=O)NNC(=O)c3ccccc3O)cc2)cc1	2	-1	15	0	0	1	.
O=c1c(O)cccc2cc(O)c(O)c(O)c12	5	43*	82*	39	24	0	12%	Rin1-Abl confirm=39*;GFP quench=33*
Cc1cc2c(cc3c(=O)n(CC(=O)NCCCN4CC(C)CC(C)C4)ncn32)s1 (configuration not stated)	3	-3	-6	19	2	2	.
CSc1nc(SCC(=O)NCc2ccco2)c2c3c(sc2n1)CN(C)CC3	-1	-4	63*	15	0	-35	8%
O=C(NCCc1cccc(C(F)(F)F)c1)C1CCC(=O)N(CCc2cccc(F)c2)C1 (configuration not stated)	0	1	0	-1	-1	2	.
COc1cc(N2CN=c3s/c(=C\c4ccccn4)c(=O)n3C2)cc(OC)c1OC	1	-5	53*	4	2	-3	5%
Cc1[nH][nH]c(=O)c1N=Nc1ccccc1Cl	0	-1	55*	7	20	-10	8%
C[C@@H]1O[C@@H](OC[C@H]2O[C@@H](Oc3c(-c4ccc(O)c(O)c4)oc4cc(O)cc(O)c4c3=O)[C@H](O)[C@@H](O)[C@@H]2O)[C@H](O)[C@H](O)[C@H]1O	1	15*	77*	-4	27	-32	10%	Rin1-Abl confirm=21*;GFP quench=2;GFP quench dose=>68
C=C(C)[C@@H](O)COc1c2ccoc2cc2oc(=O)ccc12	2	-1	59*	6	6	.	8%
O=C(CNc1ccc(Br)cc1)c1ccc(Br)s1	0	-1	-7	-5	0	0	.
SMILES	STK33 kinase inh	Rin1 Abl inh	DYRK1A inh	Arrestin-AP2 inh	GSK3 alpha inh	GSK3beta inhib	Dyrk1A artifact	others
Cc1cccc(CNc2ncnc3ccc(-c4ccc5c(c4)OCO5)cc23)c1	0	3	51*	-1	0	.	6%
Cc1cc(O)c2c(c1)C(=O)c1cc(O)cc(O)c1C2=O	4	-1	66*	2	14	-8	7%
Cc1cc(C(=O)Nc2ccc(N3CCOCC3)c3nonc23)ccc1[N+](=O)[O-]	-2	0	8	-9	1	2	.
Oc1ccc(C2=Nn3c(nnc3-c3ccco3)SC2)cc1O	3	5.9*	79*	6	.	-23	14%	Rin1-Abl confirm=4;GFP quench=17*
CCN1CCN(c2ccc(S(=O)(=O)N3CCCCC3)cc2NC(=O)CC(NC(C)=O)c2ccccc2)CC1 (configuration not stated)	-1	0	-1	0	-1	0	.
CC1=C(C(=O)OCc2ccc3c(c2)OCO3)C(c2ccc(F)cc2)NC(=O)N1 (configuration not stated)	7	-3	70*	0	51*	-22	8%
O=c1[nH]c(COc2ccccc2)nc2ccccc12	-1	0	1	-1	-2	0	.
Clc1ccc2nc(COc3ccccc3)[nH]c2c1	10	-1	54*	44	-1	2	9%
CCOC(CCNC(=O)c1cn(CC(C)C)c(=O)c2c1c1ccccc1n2C)OCC	-1	-2	-4	-3	-6	2	.
O=S(=O)(Nc1c(S(=O)(=O)c2ccccc2)c2nc3ccccc3nc2n1C1CCCCC1)c1ccccc1	0	9.8*	75*	14	2	-1	10%	Rin1-Abl confirm=-4;GFP quench=0
CC(=O)O[C@H](COc1c2ccoc2cc2oc(=O)ccc12)C(C)(C)O	2	-2	68*	1	-2	.	10%
O=C(CN1CCN(c2ccc(O)cc2)CC1)Nc1ccc2c(c1)OCCCO2	-1	2	.	23	-2	.	.
